Entries after “also recorded” stand apart in the source; their conditions may differ. Read-outs that look alike come from different tables or passages of the source.
Assays:
[1] = assay type: in vivo, human; conditions: for AUC(0-inf): AUCinf; for AUC(0-t): AUClast
[2] = aqueous solution, cited from earlier work
[3] = Safety and tolerability; assay type: in vivo, human; conditions: healthy participants
Outline: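 Open-label, randomized, 2-period, 2-sequence crossover in healthy men and women of non-childbearing potential, aged 18–55 years. Arms were a single oral 250 mg dose of test compound after overnight fast, or the same dose on day 5 of proton pump inhibitor 40 mg daily for 5 days. Dosing was supervised, in the morning with 240 mL water. All participants dosed at least once were included. AEs, ECGs, vital signs and safety labs were reviewed throughout.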

[4] = repeated administration; cited from earlier work
[5] = healthy participants, plasma, single oral crizotinib 250 mg on day 5 of esomeprazole 40 mg/day (n = 15)
[6] = healthy participants, single oral crizotinib 250 mg on day 5 of esomeprazole 40 mg/day (n = 15)
[7] = human, plasma, oral, 250 mg, Adjusted Geometric Mean, Reference, Reference: single 250-mg crizotinib dose after overnight fasting
[8] = human, plasma, oral, Adjusted Geometric Mean, Test, Test: esomeprazole 40 mg per day for 5 days and single 250-mg crizotinib dose after overnight fasting on day 5
[9] = human, plasma, po, 250 mg, Arithmetic Mean ± SD, healthy participants, plasma, single oral crizotinib 250 mg on day 5 of esomeprazole 40 mg/day (n = 15)
[10] = human, plasma, po, 250 mg, Geometric Mean (%CV), healthy participants, plasma, single oral crizotinib 250 mg on day 5 of esomeprazole 40 mg/day (n = 15)
[11] = N = 15 per treatment, MedDRA preferred term
[12] = Reference: single 250-mg crizotinib dose after overnight fasting
[13] = Test: esomeprazole 40 mg per day for 5 days and single 250-mg crizotinib dose after overnight fasting on day 5
[14] = molar ratio PF-06260182/crizotinib, single oral crizotinib 250 mg alone (n = 15)

SMILES: C[C@@H](Oc1cc(-c2cnn(C3CCNCC3)c2)cnc1N)c1c(Cl)ccc(F)c1Cl [Crizotinib]
- Effect of esomeprazole coadministration on peak exposure (Cmax) ([1]; esomeprazole 40 mg once daily x 5 days, single crizotinib 250 mg): did not affect; also recorded: no effect
- tmax, median (range) [1, 5]: 5.00 (3.00‐6.00) h
- CL/F (apparent clearance after oral dose), Arithmetic Mean ± SD [1, 6]: 124.8 ± 40.9 L/h
- CL/F (apparent clearance after oral dose), Geometric Mean (%CV) [1, 6]: 117.8 (33) L/h
- AUC(0-inf) [1, 7]: 2370 ng·h/mL
- AUC(0-t) [1, 7]: 2240 ng·h/mL
- Cmax [1, 7]: 115 ng/mL
- AUC(0-inf) [1, 8]: 2120 ng·h/mL
- AUC(0-t) [1, 8]: 2010 ng·h/mL
- Cmax [1, 8]: 117 ng/mL
- Tmax ([1]; human, plasma, po, 250 mg): 5 h
- half-life ([1]; human, plasma, po, 250 mg): 35.8 ± 4.4 h
- AUC(0-inf) [1, 9]: 2260 ± 891 ng·h/mL
- AUC(0-inf) [1, 10]: 2120 ng·h/mL
- AUC(0-t) [1, 9]: 2170 ± 876 ng·h/mL
- AUC(0-t) [1, 10]: 2020 ng·h/mL
- Cmax [1, 9]: 119 ± 32.9 ng/mL
- Cmax [1, 10]: 115 ng/mL
- half-life ([1]; human, plasma, po, 250 mg, t1/2 (terminal elimination half-life), Arithmetic Mean ± SD, healthy participants, plasma, single oral crizotinib 250 mg after overnight fast, alone (n = 15)): 33.2 ± 7 h
- Median time to Cmax ([1]; with or without esomeprazole, single crizotinib 250 mg): 5 h
- solubility ([2]; pH 1.6): > 10000 µg/mL
- solubility ([2]; pH 8.2): < 100 µg/mL
- gastrointestinal disorders (system organ class), all causality [3]: 11 participants
- nervous system disorders (system organ class), all causality [3]: 4 participants
- treatment-related gastrointestinal disorders (system organ class) [3]: 11 participants
- Discontinuations due to AEs, all causality ([3]; N = 15 per treatment): 0
- Dose reductions or temporary discontinuation due to AEs ([3]; N = 15 per treatment): 0
- Participants with AEs, all causality ([3]; N = 15 per treatment): 12 (12)
- Participants with AEs, treatment-related ([3]; N = 15 per treatment): 12 (12)
- Participants with serious AEs ([3]; N = 15 per treatment): 0
- Participants with severe AEs ([3]; N = 15 per treatment): 0
- Abdominal pain upper, all causality [3, 11]: 0
- Abdominal pain, all causality [3, 11]: 3 (3)
- Abdominal pain, treatment-related [3, 11]: 3 (3)
- Abnormal gastrointestinal sounds, all causality [3, 11]: 1 (1)
- Abnormal gastrointestinal sounds, treatment-related [3, 11]: 1 (1)
- Diarrhea, all causality [3, 11]: 11 (11)
- Diarrhea, treatment-related [3, 11]: 11 (11)
- Dizziness, all causality [3, 11]: 2 (2)
- Dizziness, treatment-related [3, 11]: 2 (2)
- Fatigue, all causality [3, 11]: 2 (2)
- Fatigue, treatment-related [3, 11]: 2 (2)
- Headache, all causality [3, 11]: 2 (2)
- Headache, treatment-related [3, 11]: 2 (2)
- Nausea, all causality [3, 11]: 2 (2)
- Nausea, treatment-related [3, 11]: 2 (2)
- Number of AEs, all causality ([3]; treatment-emergent): 28
- Number of AEs, treatment-related ([3]; treatment-emergent): 24
- Number of AEs, treatment-related ([3]; treatment-emergent, listed as crizotinib): Twenty‐four
- Overall safety and tolerability ([3]; single 250-mg dose): generally safe and well tolerated
- time to steady state [4]: 15 days

SMILES: CC(Oc1cc(-c2cnn(C3CCNC(=O)C3)c2)cnc1N)c1c(Cl)ccc(F)c1Cl (stereo not shown) [PF‐06260182]
- AUCinf, Adjusted Geometric Mean, Reference [1, 12]: 446.0 ng·h/mL
- AUClast, Adjusted Geometric Mean, Reference [1, 12]: 436.9 ng·h/mL
- Cmax, Adjusted Geometric Mean, Reference [1, 12]: 34.8 ng/mL
- AUCinf, Adjusted Geometric Mean, Test [1, 13]: 367.8 ng·h/mL
- AUClast, Adjusted Geometric Mean, Test [1, 13]: 359.8 ng·h/mL
- Cmax, Adjusted Geometric Mean, Test [1, 13]: 26.9 ng/mL
- apparent t1/2, mean value ([1]; both treatments (crizotinib alone and with esomeprazole)): ≈ 20 hours
- AUCinf, Arithmetic Mean ± SD [1, 5]: 383 ± 127 ng·h/mL
- AUCinf, Geometric Mean (%CV) [1, 5]: 364 (33) ng • h/mL
- AUClast, Arithmetic Mean ± SD [1, 5]: 376 ± 126 ng·h/mL
- AUClast, Geometric Mean (%CV) [1, 5]: 357 (34) ng • h/mL
- Cmax, Arithmetic Mean ± SD [1, 5]: 27.7 ± 6.8 ng/mL
- Cmax, Geometric Mean (%CV) [1, 5]: 26.8 (25) ng/mL
- t1/2 (terminal elimination half-life), Arithmetic Mean ± SD [1, 5]: 19.5 ± 5.9 h
- tmax, median (range) [1, 5]: 6.00 (5.00‐8.05) h
- MRAUCinf (metabolite to parent ratio of AUCinf), Geometric Mean (%CV) ([1]; molar ratio PF-06260182/crizotinib, single oral crizotinib 250 mg alone (n = 14)): 0.18 (16)
- MRAUClast (metabolite to parent ratio of AUClast), Geometric Mean (%CV) [1, 14]: 0.19 (18)
- MRCmax (metabolite to parent ratio of Cmax), Geometric Mean (%CV) [1, 14]: 0.29 (26)

SMILES: COc1ccc2nc([S@@+]([O-])Cc3ncc(C)c(OC)c3C)[nH]c2c1 [esomeprazole, Esomeprazole]
- gastrointestinal disorders (system organ class), all causality [3]: 3 participants
- nervous system disorders (system organ class), all causality [3]: 2 participants
- treatment-related gastrointestinal disorders (system organ class) [3]: 3 participants
- Number of AEs, treatment-related ([3]; treatment-emergent): 7
